{"source": "ChEMBL document CHEMBL4376878", "about": "“Potent Thiophene Antagonists of Human Complement C3a Receptor with Anti-Inflammatory Activity” (J Med Chem, 2020)", "key": {"[1]": {"molecular_target": "T1, C3a anaphylatoxin chemotactic receptor (Homo sapiens, UniProt Q16581)", "T1 sequence (Q16581 whole entry)": "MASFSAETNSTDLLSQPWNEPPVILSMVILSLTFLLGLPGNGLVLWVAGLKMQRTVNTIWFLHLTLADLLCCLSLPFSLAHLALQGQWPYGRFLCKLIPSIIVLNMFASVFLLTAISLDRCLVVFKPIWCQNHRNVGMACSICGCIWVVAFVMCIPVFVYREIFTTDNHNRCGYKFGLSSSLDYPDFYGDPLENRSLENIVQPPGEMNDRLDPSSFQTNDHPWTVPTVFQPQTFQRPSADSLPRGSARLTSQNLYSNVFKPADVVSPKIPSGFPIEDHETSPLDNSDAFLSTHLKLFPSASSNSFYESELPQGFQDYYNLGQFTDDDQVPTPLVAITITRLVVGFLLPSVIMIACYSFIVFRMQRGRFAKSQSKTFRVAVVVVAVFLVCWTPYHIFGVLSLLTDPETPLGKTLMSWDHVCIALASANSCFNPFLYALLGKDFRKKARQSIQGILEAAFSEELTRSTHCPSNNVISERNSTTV", "experiment": "Agonist activity at C3a receptor in human MDM cells assessed as induction of intracellular calcium release measured at 1 sec interval for => 200 secs by Fluo-3 AM dye-based FLIPR assay", "format": "cell-based", "summary_of_the_method": "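HMDMs were differentiated from CD14⁺ monocytes with M-CSF (100 ng/mL) for 7 days and seeded overnight at 5 × 10⁴ cells/well. Cells were loaded with 4 μM Fluo-3 AM for 1 h at 37 °C, then placed in HBSS with 2.5 mM probenecid and 20 mM HEPES, pH 7.4. Agonist was added on FLIPR and read at ex 495/em 520 nm. EC50 is relative to the maximum from 1 μM C3a; n ≥ 3.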"}, "[2]": {"molecular_target": "T2, C3a anaphylatoxin chemotactic receptor (Homo sapiens) (UniProt Q16581)", "T2 sequence (whole entry)": "T1 sequence (Q16581 whole entry)", "experiment": "(§1) Antagonist activity at C3a receptor in human MDM cells assessed as inhibition of C3a-induced intracellular calcium release preincubated for 30 mins followed by C3a addition and measured at 1 sec interval for => 200 secs by Fluo-3 AM dye-based FLIPR assay", "format": "functional, cell-based", "summary_of_the_method": "(§2)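 Macrophages were derived from CD14⁺ monocytes (M-CSF, 7 days) and dye-loaded with 4 μM Fluo-3 AM for 1 h at 37 °C in HBSS/probenecid/HEPES, pH 7.4. Antagonist was preincubated for 30 min at 37 °C before addition of synthetic full-length human C3a (100 nM). FLIPR fluorescence was read at ex 495/em 520 nm. Percent response was plotted against log concentration; n ≥ 3.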"}, "[3]": {"molecular_target": "T1, C3a anaphylatoxin chemotactic receptor", "experiment": "as §1", "format": "functional, cell-based", "conditions": "read-out: IC50", "summary_of_the_method": "as §2"}, "[4]": {"experiment": "Stability of the compound in rat plasma at 1 mM measured after 4 hrs by LC-MS analysis", "format": "ADME, cell-free", "summary_of_the_method": "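Compound added to rat plasma from 1 mM DMSO stock (stock concentration) and incubated at 37 °C. Samples taken at 0, 5, 15, 30, 60, 120 and 240 min, quenched in MeCN/H₂O 9:1, centrifuged and analyzed by LC-MS. Plasma activity checked with SLIGRL-NH₂.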"}, "[5]": {"experiment": "AUC (0 to 8 hrs) in Wistar rat at 10 mg/kg, po by LC-MS/MS analysis", "format": "ADME, organism-based", "parameters": "dose 10 mg/kg, time < 8 hr, route oral", "conditions": "in vivo", "summary_of_the_method": "(§3)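 Male Wistar rats with jugular vein catheter, fasted overnight; dosed p.o. by gavage in olive oil or i.v. via catheter in 50% DMSO. Blood drawn from conscious unrestrained rats 5 min before dosing, then 5, 15, 30 min and 1–8 h after. Volume replaced with heparinized saline. Rats fed after 4 h sample. n = 3 per route.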"}, "[6]": {"experiment": "AUC (0 to 8 hrs) in Wistar rat at 1 mg/kg, iv by LC-MS/MS analysis", "format": "ADME, organism-based", "parameters": "time < 8 hr, dose 1 mg/kg, route intravenous", "conditions": "in vivo", "summary_of_the_method": "as §3"}, "[7]": {"experiment": "Volume of distribution in Wistar rat at 1 mg/kg, iv by LC-MS/MS analysis", "format": "ADME, organism-based", "conditions": "in vivo", "summary_of_the_method": "as §3"}, "[8]": {"experiment": "Elimination half-life in Wistar rat at 1 mg/kg, iv by LC-MS/MS analysis", "format": "ADME, organism-based", "conditions": "in vivo, read-out: beta t1/2", "summary_of_the_method": "as §3"}, "Rattus norvegicus [9]": {"test_system": "Rattus norvegicus", "experiment": "Antiinflammatory activity in Wistar rat model of BR103-induced paw edema assessed as reduction in hind paw swelling at 10 mg/kg, po administered via gavage pretreated for 2 hrs followed by BR103 challenge and measured after 30 mins by digital caliper method relative to control", "format": "functional", "parameters": "scale not given: the % may be the effect or the level left", "summary_of_the_method": "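Male Wistar rats were given antagonist at 10 mg/kg by oral gavage in olive oil 2 h before intraplantar BR103 (350 μg in 100 μL of 5% DMSO). Sham paws received vehicle; sham and control rats received olive oil only. Paw thickness and width were measured with digital calipers at 0, 0.5, 1 and 2 h after agonist; n = 3 per group.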"}, "Rattus norvegicus [10]": {"test_system": "Rattus norvegicus", "experiment": "Antiinflammatory activity in Wistar rat model of BR103-induced paw edema assessed as reduction in Il6 gene expression at 10 mg/kg, po administered via gavage pretreated for 2 hrs followed by BR103 challenge and measured after 30 mins by SYBR green dye based RT-PCR analysis", "format": "functional, organism-based", "summary_of_the_method": "(§4)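 Rats given 10 mg/kg p.o. in olive oil 2 h before i.pl. BR103 (350 μg/paw). Paws collected 0.5 h after agonist and homogenized in TRIsure for RNA. qPCR run in duplicate, normalized to Hprt, with fold change relative to sham. n = 3–5 male Wistar rats per group.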"}, "Rattus norvegicus [11]": {"test_system": "Rattus norvegicus", "experiment": "Antiinflammatory activity in Wistar rat model of BR103-induced paw edema assessed as reduction in Il10 gene expression at 10 mg/kg, po administered via gavage pretreated for 2 hrs followed by BR103 challenge and measured after 30 mins by SYBR green dye based RT-PCR analysis", "format": "functional, organism-based", "summary_of_the_method": "as §4"}, "Rattus norvegicus [12]": {"test_system": "Rattus norvegicus", "experiment": "Antiinflammatory activity in Wistar rat model of BR103-induced paw edema assessed as reduction in Cd244 gene expression at 10 mg/kg, po administered via gavage pretreated for 2 hrs followed by BR103 challenge and measured after 30 mins by SYBR green dye based RT-PCR analysis", "format": "functional, organism-based", "summary_of_the_method": "as §4"}, "Rattus norvegicus [13]": {"test_system": "Rattus norvegicus", "experiment": "Antiinflammatory activity in Wistar rat model of BR103-induced paw edema assessed as inhibition of activation/degranulation of mast cells at 10 mg/kg, po administered via gavage pretreated for 2 hrs followed by BR103 challenge and measured after 30 mins by tryptase staining-based microscopic analysis", "format": "functional, organism-based", "summary_of_the_method": "(§5)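 Male Wistar rats 7–8 weeks old, given 10 mg/kg p.o. in olive oil 2 h before i.pl. BR103 (350 μg/paw). Sham/control received olive oil. Left paw plantar tissue taken 30 min after agonist and fixed in formalin. Frozen 5 μm sections stained with alcian blue/safranin O, or immunostained for tryptase, histamine or ED1. Positive cells quantified; n = 5 per group, one-way ANOVA.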"}, "Rattus norvegicus [14]": {"test_system": "Rattus norvegicus", "experiment": "Antiinflammatory activity in Wistar rat model of BR103-induced paw edema assessed as reduction in number of ED1-positive macrophages at 10 mg/kg, po administered via gavage pretreated for 2 hrs followed by BR103 challenge and measured after 30 mins by immunohistochemical analysis", "format": "functional, organism-based", "summary_of_the_method": "as §5"}, "Rattus norvegicus [15]": {"test_system": "Rattus norvegicus", "experiment": "Antiinflammatory activity in Wistar rat model of BR103-induced paw edema assessed as reduction in histamine release at 10 mg/kg, po administered via gavage pretreated for 2 hrs followed by BR103 challenge and measured after 30 mins by immunohistochemical analysis", "format": "functional, organism-based", "summary_of_the_method": "as §5"}}, "note": "Calls of active or inactive are those of the source. No cut-off for these calls is given here.", "data": [{"smiles": "Cc1cc(C(c2ccc(Cl)cc2)c2ccc(Cl)cc2)sc1C(=O)N[C@@H](CCCNC(=N)N)C(=O)O", "values": [{"measurement": "EC50", "setting": "[1]; read-out: EC50", "result": "> 100", "unit": "µM"}, {"measurement": "EC50", "setting": "[1]; read-out: pEC50 (converted)", "result": "> 100", "unit": "µM"}, {"measurement": "inhibition", "setting": "[2]", "result": "Dose-dependent effect"}, {"measurement": "IC50", "setting": "[3]", "result": 0.01, "unit": "µM"}, {"measurement": "Stability", "setting": "[4]", "result": "Stable"}, {"measurement": "AUC(0-t) at 8 h", "setting": "[5]", "result": 478, "unit": "ng·h/mL"}, {"measurement": "AUC(0-t) at 8 h", "setting": "[6]", "result": 3800, "unit": "ng·h/mL"}, {"measurement": "Vd", "setting": "[7]", "result": 0.1, "unit": "L"}, {"measurement": "half-life", "setting": "[8]", "result": 3.18, "unit": "h"}, {"measurement": "Activity", "setting": "Rattus norvegicus [9]", "result": 65, "unit": "%"}, {"measurement": "Activity", "setting": "Rattus norvegicus [10]", "result": "Active"}, {"measurement": "Activity", "setting": "Rattus norvegicus [11]", "result": "Active"}, {"measurement": "Activity", "setting": "Rattus norvegicus [12]", "result": "Active"}, {"measurement": "Activity", "setting": "Rattus norvegicus [13]", "result": "Active"}, {"measurement": "Activity", "setting": "Rattus norvegicus [14]", "result": "Active"}, {"measurement": "Activity", "setting": "Rattus norvegicus [15]", "result": "Active"}]}]}
